CSN deneddyl inh: CSN deneddylation inhibition. Q92905. Purified CSN, SCF-Nedd8-OG deneddylation, fluorescence polarization. inhibition, % at 12.5 µM. hit rate 0.38% among 360,000. AID 651999;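 active = pattern-corrected inhibition above about 35%, with an unprinted fluorescence ratio check between 0.5 and 1.5, limit read from the data, passing the limit was not always enough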;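 also: 0% = enzyme with substrate and 100% = substrate without enzyme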
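Schedule: reaction 90 min, room temperature / Assay system: HEK293T-derived human Csn5 enzyme / Input: Csn5 at 0.24 nM final / Measure: inhibition of Csn5 cleavage, % / Control set: substrate-only high control, full reaction low control / Technique: fluorescence polarization of the substrate / Buffer or medium: Tris/NaCl/DTT buffer, pH 7.5 / Reagent: SCFSkp2-Nedd8OG substrate at 10 nM final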
A1 inh: inhibitors of the anti-apoptotic protein A1, read as caspase activation; AID 2462; hit rate 0.066% among 330,000; caspase activation, % (concentration not given with the values); MEF A1-2A-BIM cells, Caspase-Glo 3/7 luminescence, 3 h; percent of clofoctol response, vehicle zero;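 active = over half of replicate activation scores above 10%, or exactly half above 10 with the replicate mean above 10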
HNF4A DNA FP: change in binding of human HNF4 alpha to DNA | activity change, % at 10 µM | HNF4a-FITC DNA binding, fluorescence polarization, 1 h | AID 1224865 | hit rate 0.3% among 360,000 | P41235; in the data active = activity change above about 30%, passing the limit was not always enough
EBNA-1 inh: blocks EBNA-1 binding to DNA; EBNA-1 DNA binding, fluorescence polarization; inhibition, % at 14.8 µM; hit rate 0.34% among 300,000; AID 1950; in the data active = inhibition above about 28%
ZTA DNA inh: ZTA (EBV) inhibition in EBNA-1 counter-screen. P03206. ZTA-DNA binding, fluorescence polarization. inhibition, % at 11 µM. hit rate 0.15% among 320,000. AID 2234; in the data active = inhibition above about 33%
LANA-H2B inh: blocks KSHV LANA binding to histone H2A/H2B; Q9QR71; cell-free LANA-H2A/H2B peptide, fluorescence polarization; inhibition, % (no concentration beside the values); hit rate 0.6% among 320,000; in the data active = inhibition mostly above about 10%, no sharp cut-off; inactive = mostly below about 6.7%
Target sequence (Q9QR71 whole entry, looked up): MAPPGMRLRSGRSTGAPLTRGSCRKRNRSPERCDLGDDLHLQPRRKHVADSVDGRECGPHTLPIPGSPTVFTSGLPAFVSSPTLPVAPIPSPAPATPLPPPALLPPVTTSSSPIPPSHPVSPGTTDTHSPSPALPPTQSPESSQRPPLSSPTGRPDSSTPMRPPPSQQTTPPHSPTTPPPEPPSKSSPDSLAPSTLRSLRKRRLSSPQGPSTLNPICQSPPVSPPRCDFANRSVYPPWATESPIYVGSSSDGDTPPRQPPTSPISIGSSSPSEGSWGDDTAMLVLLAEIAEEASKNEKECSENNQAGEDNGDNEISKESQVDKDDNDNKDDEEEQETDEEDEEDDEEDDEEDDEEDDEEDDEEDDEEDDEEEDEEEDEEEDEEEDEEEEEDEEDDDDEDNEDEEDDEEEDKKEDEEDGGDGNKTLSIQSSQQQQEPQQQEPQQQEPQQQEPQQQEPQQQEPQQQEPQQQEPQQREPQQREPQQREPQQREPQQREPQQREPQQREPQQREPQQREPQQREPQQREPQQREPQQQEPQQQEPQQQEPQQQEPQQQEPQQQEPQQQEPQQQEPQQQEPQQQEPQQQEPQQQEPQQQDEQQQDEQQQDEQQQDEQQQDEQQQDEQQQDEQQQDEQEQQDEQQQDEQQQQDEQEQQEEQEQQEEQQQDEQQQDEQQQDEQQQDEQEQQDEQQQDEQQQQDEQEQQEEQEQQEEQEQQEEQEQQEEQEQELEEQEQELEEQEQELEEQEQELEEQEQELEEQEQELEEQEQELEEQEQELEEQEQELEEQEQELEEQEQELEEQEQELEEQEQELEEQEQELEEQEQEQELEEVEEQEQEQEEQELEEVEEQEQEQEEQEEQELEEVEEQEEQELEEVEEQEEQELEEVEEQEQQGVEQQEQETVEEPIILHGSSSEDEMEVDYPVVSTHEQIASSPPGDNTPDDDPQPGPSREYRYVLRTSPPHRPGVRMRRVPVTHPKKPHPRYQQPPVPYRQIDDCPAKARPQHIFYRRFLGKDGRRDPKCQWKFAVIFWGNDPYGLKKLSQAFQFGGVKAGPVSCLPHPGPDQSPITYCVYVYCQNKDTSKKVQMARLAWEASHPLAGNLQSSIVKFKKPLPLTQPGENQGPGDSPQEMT
EBNA-1 inh conf: EBNA-1 (EBV) inhibition, confirmation | inhibition, % at 14.8 µM | hit rate 35% among 830 | shares compounds with EBNA-1 inh | Recombinant EBNA-1 DBD, Cy5-DNA fluorescence polarization;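 active = mean inhibition across replicates above a set limit taken from the earlier primary screen, cut at about 28% in these data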;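 also: plate controls were EBNA-1 protein with DMSO for no effect and wells lacking EBNA-1 for full effect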
ZTA DNA inh trip: blocks Epstein-Barr virus ZTA in triplicate, EBNA-1 counter-screen; inhibition, % at 11.1 µM; 830 tested, under 10 active; shares compounds with EBNA-1 inh; Zta-ZRE DNA binding, Cy5 fluorescence polarization;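 active = mean inhibition over triplicates above a set limit taken from the primary EBNA-1 screen, cut at about 37% in these data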;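 also: purified full length Zta protein with Cy5 labeled ZRE DNA probe; 0% = Zta with DMSO and 100% = wells lacking Zta protein; inhibitors lower polarization by freeing the labeled DNA probe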
Active calls of the source: *; . = not tested or not shown. Rows were chosen to be rich in hits. Some 1.5% of all compounds tested hit in one or more screens of this group.

SMILES	CSN deneddyl inh	A1 inh	HNF4A DNA FP	EBNA-1 inh	ZTA DNA inh	LANA-H2B inh	EBNA-1 inh conf	ZTA DNA inh trip
c1ccc2c(c1)oc1c(-c3cccc4nccn34)cccc12	2	.	-2	.	.	.	.	.
COc1ccc(O)c(-c2cc(C(F)(F)C(F)F)nc(-c3ccccc3)n2)c1	1	0	2	31*	-4	-1	8	4
Cc1ccc(N=C2SC(C(=O)NCCc3ccccc3)CC(=O)N2C)cc1C (stereo not drawn)	0	0	2	4	15	3	.	.
Cc1ccc(-c2csc3ncnc(SCC(=O)Nc4nnc(C)s4)c23)cc1	-7	0	1	38*	-5	6	17	-2
COC(=O)C(C(=O)OC)c1ccc(NC(=O)c2cccc(Cl)c2)cc1	3	0	-2	60*	-3	.	49*	0
CC1=NN(c2ccccc2)C(c2ccco2)C1 (stereo not drawn)	-2	.	4	.	.	.	.	.
O=C(Cn1c2ccccc2c(=O)c2ccccc21)N/N=C/c1cc([N+](=O)[O-])ccc1N1CCCCCC1	34	-1	-22	-5	-4	2	.	.
COCCCNC1=C(C#N)C(=O)NC2(CCCC2)S1	-1	.	-5	.	.	.	.	.
CCn1c(O)c(/C=C2\C=Nc3ccccc32)sc1=O	-1	-2	-1	28*	-7	14*	14	9
O=C(NC(CO)C(O)c1ccc([N+](=O)[O-])cc1)C(Cl)Cl (stereo not drawn)	-1	0	-3	2	-5	-10	.	.
COc1ccc(-n2nc(C(=O)NCC(=O)NCc3cccc(F)c3)c3ccccc3c2=O)cc1Cl	4	-2	1	28*	22	-2	-7	6
CCOC(=O)c1ccc(NC(=O)CCc2nc(-c3ccc(Cl)cc3)no2)cc1	-1	-1	2	-2	-8	2	.	.
CCc1nnc(NC(=O)CSc2nc3cc4c(cc3cc2C)OCCO4)s1	-3	2	3	102*	0	4	98*	12
Cc1nccn1CCCNC(=O)C1CCC(=O)N(Cc2ccccc2F)C1 (stereo not drawn)	-1	.	2	-10	1	.	.	.
COc1ccc(NC(=O)c2cccc(NC(=O)c3ccccc3)c2)cc1	-3	-2	2	68*	-13	1	-5	-4
O=S(=O)(Nc1nc2ccccc2nc1Nc1cccc(S(=O)(=O)N2CCCCC2)c1)c1ccccc1	-6	-1	-14	37*	4	6	4	-2
NNC(=O)COc1ccc(-c2nccc(-c3ccc(F)cc3)n2)cc1	2	1	1	-11	-3	-6	.	.
COc1ccc(C(=O)COC(=O)c2ccc(NC(=O)c3ccccc3)cc2)cc1	-1	-3	1	29*	13	6	-9	7
CCn1c(SCC(=O)c2c[nH]c3ccccc23)nnc1-c1cccs1	15	0	19	30*	-3	-6	23	12
COc1ccc(CNS(=O)(=O)NCc2ccc(C)cc2)cc1	2	-1	1	56*	7	-6	12	-12
CN(C)CCNC(=O)C(=O)Nc1cc2c3c(c1)CCN3C(=O)CC2	0	1	-1	-27	-3	17*	.	.
CN1CCc2c(sc(/N=C/c3cc(Cl)ccc3O)c2C#N)C1	23	0	20	1	6	-6	.	.
COc1ccc(Cn2c(O)c(C=Nc3ccccc3C(=O)O)c3ccccc3c2=O)cc1	3	1	3	-1	9	-2	.	.
COC(=O)CSc1nc2cc3c(cc2cc1C)OCCO3	0	0	4	-21	-8	-5	.	.
Cc1ccc(Cl)c(OC(=O)Cn2cnc3c2c(=O)n(C)c(=O)n3C)c1	7	1	-1	-5	2	4	.	.
SMILES	CSN deneddyl inh	A1 inh	HNF4A DNA FP	EBNA-1 inh	ZTA DNA inh	LANA-H2B inh	EBNA-1 inh conf	ZTA DNA inh trip
COc1ccc(Cn2cccc(NC(=O)Nc3cccc(C#N)c3)c2=O)cc1	-1	0	1	106*	24	0	117*	1
COc1ccc(-n2c(SCC(=O)Nc3ccccc3)nnc2-c2ccc(NS(=O)(=O)c3ccc(C)cc3)cc2)cc1	2	-1	-7	71*	-3	0	28*	1
COC(=O)C1=C(C)NC2=C(C(=O)c3ccccc32)C1c1cccc(OC)c1 (stereo not drawn)	103	0	0	28*	-5	-8	38*	4
Cc1c(C#N)c(N)nc2c3c(sc12)NC(=O)CC3c1ccccc1 (stereo not drawn)	-1	0	-2	63*	-23	-3	25	-2
COc1ccc(NC(C)=O)cc1CP(=O)(c1ccccc1)c1ccccc1	-2	0	3	6	-1	-3	.	.
COc1ccc(NC(=O)COc2ccc3c(C)cc(=O)oc3c2)cc1S(=O)(=O)N1CCCCC1	10	0	0	101*	17	.	67*	10
CC1CN(C(=S)Nc2ccccc2C(F)(F)F)CC(C)O1 (stereo not drawn)	-3	-2	-3	16	10	3	.	.
CCOc1ccc(/C=N/NC(=O)c2nnn(-c3nonc3N)c2-c2ccc(OCC)cc2)cc1	-1	0	0	35*	-8	9	1	-1
Cc1c(Cl)cccc1-c1ccc(CNCc2ccccn2)o1	5	-1	0	-4	3	-1	.	.
O=C(N/N=C/c1ccc2c(c1)OCO2)c1cc2ccccc2o1	6	0	0	30*	2	-2	13	3
COc1ccc(Cc2c(Cl)ncnc2Cl)cc1	-2	1	-3	33*	12	4	-9	-11
COc1ccc(CCNC(=O)Cc2cccc(C(F)(F)F)c2)cc1OC	-3	1	0	-14	-10	5	.	.
CC(N)c1ccc(Cl)cc1Cl (stereo not drawn)	-8	1	-1	5	-10	4	.	.
O=C(CCc1nc(-c2ccccc2Cl)no1)Nc1cccnc1	1	1	0	-8	7	-10	.	.

Bioassay records as filed in PubChem BioAssay.
